Laboratory results taken from ChEMBL document CHEMBL5712095, “The UVSSA complex alleviates MYC-driven transcription stress” (J Cell Biol, 2021).
Activity calls are given as the source filed them. The rule behind the calls is not given here.

Legend:
Assay type in all cases: cell-based
[1] = Toxicity in human MCF10A cells with UVSSA knockdown assessed as increase in MYC ON/MYC OFF survival ratio at 100 ng/ml administered every 48 to 72 hrs over 14 days by FBCS assay; conditions: mcf10, 336 h, time 14 day
MCF10 [2] = test: Inhibition of RNA polymerase 2 in human MCF10A cells with UVSSA knockdown assessed as increase in MYC ON/MYC OFF survival ratio at 100 ng/ml administered every 48 to 72 hrs over 14 days by FBCS assay; conditions: time 14.0 day
MCF10 [3] = test: Inhibition of RNA polymerase 2 in human MCF10A cells with UVSSA knockdown assessed as transiently alleviation of synthetic sickness phenotype at 100 ng/ml administered every 48 to 72 hrs over 14 days by FBCS assay; conditions: time 14.0 day
DNA = test: Induction of DNA double strand breaks in human MCF10A cells assessed as significant accumulation of P-CHK1(S345) or P-RPA (S4/S8) by Western blot analysis; conditions: MCF10
Summary of the method: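 Immunoblot of whole-cell lysates (RIPA buffer with protease/phosphatase inhibitors, sonicated, cleared at 4°C) from MCF10A-MYC-ER shRNA lines given 200 nM 4OHT or vehicle plus 1 µg/ml doxycycline every 3 d and harvested at day 9. β-Actin is the loading control and NCS-treated cells the DSB positive control. Signal detected by ECL on film.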

[4] = target: Ubiquitin carboxyl-terminal hydrolase 7 (Homo sapiens) (UniProt Q93009); test: Inhibition of USP7 in human MCF10A-MYC-ER cells assessed as increase in sensitization of MYC expressing cells up to 4 uM by Clonogenic assays relative to control; conditions: MCF10
Sequence of Ubiquitin carboxyl-terminal hydrolase 7 (Homo sapiens) (Q93009 whole entry, looked up): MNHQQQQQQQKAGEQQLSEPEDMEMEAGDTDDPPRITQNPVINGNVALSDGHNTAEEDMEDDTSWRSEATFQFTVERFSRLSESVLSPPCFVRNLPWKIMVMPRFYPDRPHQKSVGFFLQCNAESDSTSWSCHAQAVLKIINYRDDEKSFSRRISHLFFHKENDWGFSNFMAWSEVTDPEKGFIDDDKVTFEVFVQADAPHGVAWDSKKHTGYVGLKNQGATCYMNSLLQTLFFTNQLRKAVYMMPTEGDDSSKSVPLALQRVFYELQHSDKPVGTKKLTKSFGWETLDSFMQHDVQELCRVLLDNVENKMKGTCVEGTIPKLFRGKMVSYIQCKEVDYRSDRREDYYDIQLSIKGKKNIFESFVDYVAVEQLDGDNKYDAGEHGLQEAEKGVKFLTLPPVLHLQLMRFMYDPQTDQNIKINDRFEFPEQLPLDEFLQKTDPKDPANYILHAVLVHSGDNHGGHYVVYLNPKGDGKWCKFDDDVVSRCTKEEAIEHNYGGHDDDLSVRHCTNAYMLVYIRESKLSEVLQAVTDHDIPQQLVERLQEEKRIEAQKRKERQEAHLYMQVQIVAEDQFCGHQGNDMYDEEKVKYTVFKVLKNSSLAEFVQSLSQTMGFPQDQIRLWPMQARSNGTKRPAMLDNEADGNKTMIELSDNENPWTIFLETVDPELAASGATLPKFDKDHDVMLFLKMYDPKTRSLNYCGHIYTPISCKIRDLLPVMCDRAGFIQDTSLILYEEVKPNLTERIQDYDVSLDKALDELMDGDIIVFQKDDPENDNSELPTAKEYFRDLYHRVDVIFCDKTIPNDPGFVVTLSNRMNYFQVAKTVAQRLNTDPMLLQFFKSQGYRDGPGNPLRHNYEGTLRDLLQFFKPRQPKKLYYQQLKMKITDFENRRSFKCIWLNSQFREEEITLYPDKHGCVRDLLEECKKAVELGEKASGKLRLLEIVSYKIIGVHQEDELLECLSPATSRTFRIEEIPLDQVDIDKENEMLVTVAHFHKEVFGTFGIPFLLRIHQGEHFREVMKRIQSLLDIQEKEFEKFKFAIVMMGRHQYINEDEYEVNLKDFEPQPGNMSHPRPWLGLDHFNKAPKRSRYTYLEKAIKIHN
Summary of the method: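 Clonogenic assay: MCF10A-MYC-ER cells plated at 500 per 100-mm dish with 200 nM 4OHT or vehicle. Next day, P5091 at 0–4 µM for 24 h, then medium with 4OHT or vehicle for 10 d at 37°C. Colonies methanol-fixed, crystal violet-stained and counted; percentage survival from colony number; unpaired t test, n = 4.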

[5] = target: Ubiquitin carboxyl-terminal hydrolase 7 (Homo sapiens) (UniProt Q93009); test: Inhibition of USP7 in human MCF10A-MYC-ER cells assessed as increase in sensitization of MYC expressing cells up to 4 uM by MTT assay relative to control; conditions: MCF10
MCF10 [6] = test: Inhibition of DNA replicative polymerase in human MCF10A cells with UVSSA knockdown assessed as increase in MYC ON/MYC OFF survival ratio at 50 ng/ml administered every 48 to 72 hrs over 26 days by FBCS assay; conditions: time 26.0 day
Summary of the method: (§1)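 FBCS: 250,000 shUVSSA-4 or shCONTROL MCF10A-MYC-ER cells coplated with 250,000 shRNA-free cells. Given 1 µg/ml doxycycline, 200 nM 4OHT or ethanol vehicle, and aphidicolin (top dose 50 ng/ml) or vehicle every 48–72 h for 26 d. Fluorescent fraction measured by flow cytometry at each passage; MYC ON/MYC OFF ratio calculated; n = 3.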

MCF10 [7] = test: Inhibition of DNA replicative polymerase in human MCF10A cells with UVSSA knockdown assessed as transiently alleviation of synthetic sickness phenotype at 50 ng/ml administered every 48 to 72 hrs over 26 days by FBCS assay; conditions: time 26.0 day; summary of the method: as §1

With `CC[C@H](C)[C@@H]1NC(=O)CNC(=O)[C@@H]2Cc3c([nH]c4cc(O)ccc34)[S@+]([O-])C[C@H](NC(=O)CNC1=O)C(=O)N[C@@H](CC(N)=O)C(=O)N1C[C@H](O)C[C@H]1C(=O)N[C@@H]([C@@H](C)[C@@H](O)CO)C(=O)N2` the Activity [1] was “Toxic”, the inhibition (MCF10 [2]) was “Active” and the inhibition (MCF10 [3]) was “Active”.
For `CN[C@H]1[C@@H](O[C@@H]2C3CC#C[C@H]4O[C@@]4(C4COC(=O)O4)C#CC3=C[C@H]2OC(=O)c2c(O)ccc3c(C)cc(OC)cc23)O[C@H](C)[C@H](O)[C@@H]1O` (stereo partly drawn), the Activity (DNA) was “Active”.
In the case of `CC(=O)c1cc([N+](=O)[O-])c(Sc2cccc(Cl)c2Cl)s1`, the inhibition [4] is reported as “Active” and the fold change (FC) [5] is reported as 3.
In the case of `C[C@@]1(CO)[C@H](O)CC[C@@]2(C)[C@H]1CC[C@H]1C[C@@H]3C[C@@]12CC[C@]3(O)CO`, the inhibition (MCF10 [6]) is reported as “inactive” and the inhibition (MCF10 [7]) is reported as “inactive”.
